# Key:
# Plasma [1] = assay: Unbound plasma concentration in CD-1 mouse at 3 mg/kg, iv and 10 mg/kg, po measured at 1 hr; format: ADME, organism-based; settings: in vivo
# Outline: (§1)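 Male CD-1 mice, 3 per cohort, dosed 3 mg/kg iv and 10 mg/kg po; plasma drawn at 1 and 4 h, brains harvested from oral groups only. Formulations varied by compound: 40% PEG 400/10% EtOH/50% H₂O; 30% captisol in H₂O; iv 50 mM citrate in saline (pH 4); po 1% CMC/0.5% Tween/5 mM citrate in H₂O.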
# Mus musculus = assay: Hepatic clearance in CD-1 mouse at 3 mg/kg, iv; format: ADME, organism-based, Liver; parameters: dose 3 mg/kg, route intravenous; settings: in vivo; outline: as §1
# [2] = Oral bioavailability in CD-1 mouse at 10 mg/kg; format: ADME, organism-based; settings: in vivo
# Brain [3] = assay: Fraction unbound in CD-1 mouse brain at 10 mg/kg, po measured at 1 hr; format: ADME, organism-based; parameters: dose 10 mg/kg, route oral; settings: in vivo
# Outline: (§2)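 Male CD-1 mice, 3 per cohort, dosed 10 mg/kg orally; brains harvested at 1 and 4 h.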
# Plasma [4] = assay: Unbound plasma concentration in CD-1 mouse at 3 mg/kg, iv and 10 mg/kg, po measured at 4 hrs; format: ADME, organism-based; settings: in vivo; outline: as §1
# [5] = Ratio of unbound drug level in brain to plasma in CD-1 mouse measured at 1 hr; format: ADME; settings: for Kp uu at 1 h: CD-1, mouse, read-out: K(p,uu,brain)
# Outline: (§3)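 Male CD-1 mice given 10 mg/kg po, 3 per cohort; plasma and brain collected at 1 and 4 h. Free brain/plasma ratio from unbound concentrations; coverage ratio = free brain concentration divided by HEK293 Aβ₁₋₄₀ cell IC50.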
# Brain [6] = assay: Fraction unbound in CD-1 mouse brain at 10 mg/kg, po measured at 4 hrs; format: ADME, organism-based; parameters: dose 10 mg/kg, route oral; settings: in vivo; outline: as §2
# [7] = Ratio of unbound drug level in brain to plasma in CD-1 mouse measured at 4 hrs; format: ADME; settings: for Kp uu at 4 h: CD-1, mouse, read-out: K(p,uu,brain); outline: as §3
# [8] = Clearance in CD-1 mouse liver microsomes at 1 uM after 20 mins by LC-MS/MS analysis in presence of NADPH; format: ADME, Microsome
# Outline: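 Compound at 1 μM incubated with mouse liver microsomes for 20 min at 37 °C with NADPH.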
# [9] = Dissociation constant, pKa of the compound by parallel capillary electrophoresis method; format: physicochemical
# Outline: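 pKa determined by a 24-point parallel capillary electrophoresis method, quantitation by UV absorbance at 229 nm.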
# [10] = Fraction unbound in Hartley guinea pig brain at 60 mg/kg, po measured at 3 hrs; format: ADME, organism-based, Cavia porcellus; parameters: dose 60 mg/kg, route oral; settings: in vivo
# [11] = Unbound plasma concentration in Hartley guinea pig at 60 mg/kg, po measured at 5 hrs; format: ADME, organism-based, Cavia porcellus; parameters: dose 60 mg/kg, route oral; settings: in vivo
# Outline: (§4)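 Male Hartley guinea pigs were dosed orally at 30, 60 or 100 mg/kg, with six or eight animals per cohort. The vehicle was either a suspension in 1% CMC/0.5% Tween/5 mM citrate in H₂O or a 40/10/50 PEG/EtOH/H₂O solution, depending on compound. Unbound plasma concentration was sampled at 1–12 h post-dose alongside brain, CSF and CSF Aβ₁₋₄₀.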
# [12] = Drug uptake in Hartley guinea pig CSF at 60 mg/kg, po measured at 3 hrs; format: ADME, organism-based, Cavia porcellus, Cerebrospinal fluid; parameters: dose 60 mg/kg, route oral; settings: read-out: Drug uptake
# Outline: (§5)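 Male Hartley guinea pigs, oral dosing (CMC/Tween/citrate suspension or PEG/EtOH/H₂O solution), six or eight animals per cohort; CSF drug concentration (nM) measured at each time point.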
# [13] = Unbound plasma concentration in Hartley guinea pig at 60 mg/kg, po measured at 3 hrs; format: ADME, organism-based, Cavia porcellus; parameters: dose 60 mg/kg, route oral; settings: in vivo; outline: as §4
# [14] = Ratio of unbound drug level in brain to plasma in Hartley guinea pig at 60 mg/kg, po measured at 5 hrs; format: ADME, organism-based, Cavia porcellus; parameters: dose 60 mg/kg, route oral; settings: brain and plasma (unbound), read-out: K(p,uu,brain)
# Outline: (§6)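 Male Hartley guinea pigs given single oral doses of 30, 60 or 100 mg/kg in 1% CMC/0.5% Tween/5 mM citrate in H₂O, 6–8 animals per cohort. Plasma, brain and CSF sampled at 1–12 h; free brain to free plasma ratio computed.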
# [15] = Fraction unbound in Hartley guinea pig brain at 60 mg/kg, po measured at 5 hrs; format: ADME, organism-based, Cavia porcellus; parameters: dose 60 mg/kg, route oral; settings: in vivo
# [16] = Drug uptake in Hartley guinea pig CSF at 60 mg/kg, po measured at 5 hrs; format: ADME, organism-based, Cavia porcellus, Cerebrospinal fluid; parameters: dose 60 mg/kg, route oral; settings: read-out: Drug uptake; outline: as §5
# [17] = Ratio of unbound drug level in brain to plasma in Hartley guinea pig at 60 mg/kg, po measured at 3 hrs; format: ADME, organism-based, Cavia porcellus; parameters: dose 60 mg/kg, route oral; settings: brain and plasma (unbound), read-out: K(p,uu,brain); outline: as §6
Cp(f) (Plasma [1]),CLH (Mus musculus),bioavailability [2],Drug uptake(free) (Brain [3]),Cp(f) (Plasma [4]),Kp uu at 1 h [5],Drug uptake(free) (Brain [6]),Kp uu at 4 h [7],CLhep predicted at 1 µM [8],further results,Structure (SMILES)
0.26 µM,4.32 L/h/kg,75%,7.1 nM,0.063 µM,0.027,< 0.75 nM,< 0.012,3.06 L/h/kg,,C[C@H]1OCC[C@H]2Oc3ccc(-c4cccnc4F)cc3[C@]3(N=C(N)N(C)C3=O)[C@H]12 (racemic)
0.053 µM,3.06 L/h/kg,15%,1.9 nM,0.025 µM,0.036,3.7 nM,0.15,3.3 L/h/kg,,CN1C(=O)[C@]2(N=C1N)c1cc(-c3cccnc3F)ccc1O[C@H]1CCOC[C@@]12C (racemic)
,,,,,,,,2.4 L/h/kg,,CN1C(=O)[C@]2(N=C1N)c1cc(-c3cccnc3F)c(F)cc1O[C@H]1CCOC[C@@H]12 (racemic)
0.0095 µM,2.88 L/h/kg,43%,7.2 nM,0.0037 µM,0.76,2.5 nM,0.68,3.42 L/h/kg,pKa [9]: 6.7,C[C@]12CCOC[C@@H]1[C@]1(COC(N)=N1)c1cc(-c3cc(F)cc(Cl)c3)ccc1O2
,,,,,,,,,Drug uptake(free) [10]: 12 nM; Cp(f) [11]: 0.079 µM; concentration at 3 h [12]: 0.09 µM; Cp(f) [13]: 0.26 µM; Kp uu at 5 h [14]: 0.085; Drug uptake(free) [15]: 6.7 nM; concentration at 5 h [16]: 0.04 µM; Kp uu at 3 h [17]: 0.046,CN1C(=O)[C@]2(N=C1N)c1cc(-c3cccc(C#N)c3)ccc1O[C@H]1CCOC[C@@H]12
,,,,,,,,3.66 L/h/kg,,C[C@]12CCOC[C@@H]1[C@]1(COC(N)=N1)c1cc(-c3cccnc3F)ccc1O2 (racemic)
0.0087 µM,1.32 L/h/kg,67%,0.28 nM,0.017 µM,0.032,0.49 nM,0.029,1.92 L/h/kg,,CN1C(=O)[C@]2(N=C1N)c1cc(-c3cc(F)cc(Cl)c3)ccc1O[C@H]1CCOC[C@@H]12 (racemic)
,,,,,,,,5.04 L/h/kg,,C[C@]12CCOC[C@@H]1[C@]1(COC(N)=N1)c1cc(-c3cccnc3F)c(F)cc1O2 (racemic)
0.22 µM,2.04 L/h/kg,76%,18 nM,0.12 µM,0.082,5.8 nM,0.048,3.6 L/h/kg,,C[C@]12CCOC[C@@H]1[C@]1(COC(N)=N1)c1cc(-c3cncc(Cl)c3)ccc1O2 (racemic)
0.026 µM,6.6 L/h/kg,19%,1 nM,0.0075 µM,0.038,< 0.8 nM,< 0.11,3.24 L/h/kg,,CN1C(=O)[C@]2(N=C1N)c1cc(-c3cncc(Cl)c3)ccc1O[C@H]1CCOC[C@@H]12 (racemic)
0.32 µM,4.2 L/h/kg,,11 nM,0.075 µM,,8.4 nM,,2.76 L/h/kg,"K(p,uu,brain) ([5]; mouse, 1 h): 0.034; K(p,uu,brain) ([7]; mouse, 4 h): 0.11",CN1C(=O)[C@]2(N=C1N)c1cc(-c3cccnc3F)ccc1O[C@H]1CCOC[C@@H]12 (racemic)
0.16 µM,8.4 L/h/kg,38%,4.4 nM,0.017 µM,0.028,< 2.3 nM,< 0.14,2.7 L/h/kg,,CN1C(=O)[C@]2(N=C1N)c1cc(-c3cncc(F)c3)ccc1O[C@H]1CCOC[C@@H]12 (racemic)
,,,,,,,,3.9 L/h/kg,,C[C@]12CCOC[C@@H]1[C@]1(COC(N)=N1)c1cc(-c3cncc(Cl)c3)c(F)cc1O2 (racemic)
,,,,,,,,,pKa [9]: 6.4,C[C@H]1OCC[C@H]2Oc3ccc(-c4cccnc4F)cc3[C@@]3(COC(N)=N3)[C@H]12 (racemic)
,,,,,,,,,pKa [9]: 6.4,C[C@@]12COCC[C@H]1Oc1ccc(-c3cccnc3F)cc1[C@@]21COC(N)=N1 (racemic)
,,,,,,,,1.26 L/h/kg,,CN1C(=O)[C@]2(N=C1N)c1cc(-c3cccc(OC(F)F)c3)c(F)cc1O[C@H]1CCOC[C@@H]12 (racemic)
0.21 µM,2.1 L/h/kg,103%,3 nM,0.17 µM,0.014,4.3 nM,0.025,1.02 L/h/kg,,CN1C(=O)[C@]2(N=C1N)c1cc(-c3cccc(C#N)c3)ccc1O[C@H]1CCOC[C@@H]12 (racemic)

# — ChEMBL document CHEMBL3124885, “Discovery of 7-tetrahydropyran-2-yl chromans: β-site amyloid precursor protein cleaving enzyme 1 (BACE1) inhibitors that reduce amyloid β-protein (Aβ) in the central nervous system” (J Med Chem, 2014)
